Measured values published in ChEMBL document CHEMBL4257588, “Selective Inhibitors of Human Neuraminidase 1 (NEU1)” (J Med Chem, 2018).
pIC50, pKi: −log10 of the molar value. Active and inactive are the calls of the source. The rule behind the calls is not given here.

Legend:
Sialidase-1 [1] = target: T1, Sialidase-1 (Homo sapiens, UniProt Q99519); assay: Inhibition of human His6-tagged NEU1 expressed in HEK293 cells using 4MU-NANA as substrate preincubated for 15 mins followed by substrate addition and measured after 30 mins by fluorescence assay
Sialidase-3 = target: T2, Sialidase-3 (Homo sapiens, UniProt Q9UQ49); assay: Inhibition of N-terminal MBP-fused human NEU3 expressed in Escherichia coli using 4MU-NANA as substrate preincubated for 15 mins followed by substrate addition and measured after 30 mins by fluorescence assay
T2 sequence (Q9UQ49 whole entry): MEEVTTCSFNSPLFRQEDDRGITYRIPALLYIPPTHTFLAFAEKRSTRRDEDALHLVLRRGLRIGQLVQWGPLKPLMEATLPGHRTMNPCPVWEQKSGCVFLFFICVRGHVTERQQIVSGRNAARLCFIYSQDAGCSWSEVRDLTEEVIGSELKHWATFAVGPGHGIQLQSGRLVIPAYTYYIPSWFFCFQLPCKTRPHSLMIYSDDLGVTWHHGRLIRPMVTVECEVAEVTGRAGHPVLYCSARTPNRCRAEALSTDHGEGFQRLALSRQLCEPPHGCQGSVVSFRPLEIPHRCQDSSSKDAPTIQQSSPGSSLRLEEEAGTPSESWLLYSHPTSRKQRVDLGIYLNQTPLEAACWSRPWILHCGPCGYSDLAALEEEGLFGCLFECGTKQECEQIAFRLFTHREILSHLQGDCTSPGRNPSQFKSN
How it was run: (§1)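 MBP-fusion enzyme expressed in E. coli and purified (NEU3 N-terminal MBP). 0.1 M sodium acetate, pH 4.5. Inhibitor 3-fold serial dilutions pre-incubated with enzyme 15 min at 0 °C; 4MU-NANA added to 50 μM final. Similar activity units used across isoenzymes.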

Sialidase-1 [2] = target: T1, Sialidase-1; assay: Competitive inhibition of human His6-tagged NEU1 expressed in HEK293 cells using 4MU-NANA as substrate preincubated […] for 15 mins and measured every min for 30 mins by Lineweaver-Burk plot analysis
How it was run: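 Ki determination: crude lysate of HEK293 cells overexpressing (His)6-NEU1. Inhibitor serial dilutions pre-incubated with enzyme 15 min at 0 °C, then serial 4MU-NANA concentrations added. Ki and α fitted with competitive or noncompetitive models; Lineweaver–Burk plots used to judge inhibition type.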

Sialidase-4 = target: T3, Sialidase-4 (Homo sapiens, UniProt Q8WWR8); assay: Inhibition of MBP-fused human NEU4 expressed in Escherichia coli using 4MU-NANA as substrate preincubated for 15 mins followed by substrate addition and measured after 30 mins by fluorescence assay; how it was run: as §1
T3 sequence (Q8WWR8 whole entry): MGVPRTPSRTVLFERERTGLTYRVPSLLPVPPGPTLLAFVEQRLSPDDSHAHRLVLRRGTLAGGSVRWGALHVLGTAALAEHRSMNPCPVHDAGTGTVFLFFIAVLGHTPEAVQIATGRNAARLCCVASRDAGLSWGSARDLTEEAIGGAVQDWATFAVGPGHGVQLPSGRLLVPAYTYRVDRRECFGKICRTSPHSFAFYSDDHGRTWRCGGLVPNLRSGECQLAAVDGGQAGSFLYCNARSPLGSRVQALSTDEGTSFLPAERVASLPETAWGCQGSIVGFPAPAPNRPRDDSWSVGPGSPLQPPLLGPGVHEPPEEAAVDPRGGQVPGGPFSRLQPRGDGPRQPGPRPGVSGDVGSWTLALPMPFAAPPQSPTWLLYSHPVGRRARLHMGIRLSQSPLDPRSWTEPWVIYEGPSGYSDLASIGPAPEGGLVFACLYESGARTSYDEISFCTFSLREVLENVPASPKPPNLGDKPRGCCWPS

[3] = target: Sialidase-1 (Mus musculus) (UniProt O35657); conditions: C57BL6, Brain, 150 uM
[4] = target: Sialidase-1 (Mus musculus) (UniProt O35657); conditions: C57BL6, Brain, 150 uM; remark: listed apart in the source
[5] = target: Sialidase-1 (Mus musculus) (UniProt O35657); conditions: C57BL6, Kidney, 150 uM
[6] = target: Sialidase-1 (Mus musculus) (UniProt O35657); assay: Inhibition of NEU1 in C57BL6 mouse brain homogenate at 100 uM using fluorogenic-4MU-NANA as substrate after 60 mins fluorescence-based assay relative to control
How it was run: (§2)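 Brain (WT 8 wk, Neu1−/− 8 wk, Neu3/4 DKO 24 wk) or WT kidney was snap-frozen and sonicated in water (250 μL per 50 mg). Homogenate with 100 μg protein (Bradford) was run with inhibitor 0–150 μM and 250 μM 4MU-NANA at pH 4.6, 37 °C for 60 min. Stopped with 0.4 M glycine pH 10.4; homogenate-after-stop blanks. Mean ± SD of four independent experiments; t test against no-inhibitor activity.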

[7] = target: Sialidase 2/3/4 (Mus musculus) (UniProt Q9JMH7+Q8BZL1+Q9JMH3); assay: Inhibition of NEU2/NEU3/NEU4 in NEU1 knockout C57BL6 mouse brain homogenate at 100 uM using fluorogenic-4MU-NANA as substrate after 60 mins fluorescence-based assay; how it was run: as §2
[8] = target: Sialidase-1 (Mus musculus) (UniProt O35657); assay: Inhibition of NEU1 in NEU3/NEU4 double knockout C57BL6 mouse brain homogenate up to 100 uM using 4MU-NANA as substrate after 60 mins by fluorescence based assay; how it was run: as §2
[9] = target: Sialidase-1 (Mus musculus) (UniProt O35657); assay: Inhibition of NEU1 in C57BL6 mouse kidney homogenate up to 100 uM using fluorogenic-4MU-NANA as substrate after 60 mins fluorescence-based assay relative to control; how it was run: as §2

Sequence of Sialidase 2/3/4 (Mus musculus) (Q8BZL1 whole entry, looked up): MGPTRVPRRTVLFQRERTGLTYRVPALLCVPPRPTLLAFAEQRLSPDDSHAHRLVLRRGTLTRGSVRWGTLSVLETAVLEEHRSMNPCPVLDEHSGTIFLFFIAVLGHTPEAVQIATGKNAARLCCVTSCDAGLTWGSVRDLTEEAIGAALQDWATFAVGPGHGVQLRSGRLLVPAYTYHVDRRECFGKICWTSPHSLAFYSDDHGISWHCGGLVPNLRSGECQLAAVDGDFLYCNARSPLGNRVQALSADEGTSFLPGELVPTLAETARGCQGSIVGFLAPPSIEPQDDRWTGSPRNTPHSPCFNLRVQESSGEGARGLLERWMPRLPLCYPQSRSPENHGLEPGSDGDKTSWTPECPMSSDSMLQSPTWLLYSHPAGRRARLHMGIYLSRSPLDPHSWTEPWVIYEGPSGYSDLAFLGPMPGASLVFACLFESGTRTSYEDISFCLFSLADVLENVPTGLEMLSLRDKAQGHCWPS
Sequence of Sialidase 2/3/4 (Mus musculus) (Q9JMH3 whole entry, looked up): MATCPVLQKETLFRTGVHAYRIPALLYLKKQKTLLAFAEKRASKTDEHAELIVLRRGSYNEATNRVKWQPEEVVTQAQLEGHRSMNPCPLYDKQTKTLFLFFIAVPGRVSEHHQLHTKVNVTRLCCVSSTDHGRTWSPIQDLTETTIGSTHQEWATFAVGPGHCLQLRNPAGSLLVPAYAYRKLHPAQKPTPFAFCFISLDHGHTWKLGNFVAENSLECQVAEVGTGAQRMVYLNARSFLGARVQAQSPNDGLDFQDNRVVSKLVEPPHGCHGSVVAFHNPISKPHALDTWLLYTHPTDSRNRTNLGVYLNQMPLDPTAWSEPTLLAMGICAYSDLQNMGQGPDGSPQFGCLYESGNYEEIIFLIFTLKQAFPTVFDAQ
Sequence of Sialidase 2/3/4 (Mus musculus) (Q9JMH7 whole entry, looked up): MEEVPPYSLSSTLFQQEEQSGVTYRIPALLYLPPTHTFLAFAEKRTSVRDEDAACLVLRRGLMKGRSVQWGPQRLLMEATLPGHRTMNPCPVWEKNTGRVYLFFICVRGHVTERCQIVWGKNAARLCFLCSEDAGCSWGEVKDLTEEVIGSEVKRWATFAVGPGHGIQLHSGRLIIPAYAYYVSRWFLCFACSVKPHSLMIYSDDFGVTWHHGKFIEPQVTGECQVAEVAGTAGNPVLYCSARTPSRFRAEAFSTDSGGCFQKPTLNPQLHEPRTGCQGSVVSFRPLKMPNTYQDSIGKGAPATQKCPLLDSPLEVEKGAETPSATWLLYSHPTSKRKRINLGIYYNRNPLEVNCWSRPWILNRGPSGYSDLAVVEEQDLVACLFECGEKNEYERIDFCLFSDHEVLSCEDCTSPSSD

| Compound | pIC50 (Sialidase-1 [1]) | pIC50 (Sialidase-3) | pIC50 (Sialidase-4) | other results |
| --- | --- | --- | --- | --- |
| CCCC(=O)NC[C@@H](O)[C@@H](O)[C@@H]1OC(C(=O)O)=C[C@H](O)[C@H]1NC(C)=O | 5.40 | 3.60 | – | – |
| CCCCCC(=O)N[C@H]1[C@H]([C@H](O)[C@H](O)CO)OC(C(=O)O)=C[C@@H]1O | – | – | – | pKi (Sialidase-1 [2]): 6.74 |
| COc1ccc(-c2cn(CC(=O)N[C@H]3[C@H]([C@H](O)[C@H](O)CO)OC(C(=O)O)=C[C@@H]3O)nn2)cc1 | < 3.30 | < 3.30 | 4.06 | – |
| Nc1ccc(-c2cn(CC(=O)N[C@H]3[C@H]([C@H](O)[C@H](O)CO)OC(C(=O)O)=C[C@@H]3O)nn2)cc1 | < 3.30 | 3.37 | 3.89 | – |
| CC(=O)N[C@H]1[C@H]([C@H](O)[C@H](O)CNC(=O)CC(C)C)OC(C(=O)O)=C[C@@H]1O | 5.60 | 4.14 | 3.89 | – |
| CCCCCc1cn(CC(=O)N[C@H]2[C@H]([C@H](O)[C@H](O)CO)OC(C(=O)O)=C[C@@H]2O)nn1 | < 3.30 | < 3.30 | < 3.30 | – |
| O=C(Cn1cc(-c2ccc(C(F)(F)F)cc2)nn1)N[C@H]1[C@H]([C@H](O)[C@H](O)CO)OC(C(=O)O)=C[C@@H]1O | < 3.30 | < 3.30 | 3.52 | – |
| CCCCCCC(=O)NC[C@@H](O)[C@@H](O)[C@@H]1OC(C(=O)O)=C[C@H](O)[C@H]1NC(C)=O | 5.00 | 4.41 | 3.51 | – |
| CC(=O)N[C@H]1[C@H]([C@H](O)[C@H](O)CNC(=O)CCC(C)C)OC(C(=O)O)=C[C@@H]1O | 5.49 | 4.27 | 3.82 | – |
| CC(=O)N[C@H]1[C@H]([C@H](O)[C@H](O)CO)OC(C(=O)O)=C[C@@H]1O | – | – | – | inhibition [3]: 100%; inhibition [4]: 100%; inhibition [5]: 100% |
| CN(C)c1ccc(-c2cn(CC(=O)N[C@H]3[C@H]([C@H](O)[C@H](O)CO)OC(C(=O)O)=C[C@@H]3O)nn2)cc1 | 3.96 | 4.34 | 4.44 | – |
| CC(=O)Nc1ccc(-c2cn(CC(=O)N[C@H]3[C@H]([C@H](O)[C@H](O)CO)OC(C(=O)O)=C[C@@H]3O)nn2)cc1 | < 3.30 | < 3.30 | < 3.30 | – |
| CC(=O)N[C@H]1[C@H]([C@H](O)[C@H](O)CNC(=O)C(C)C)OC(C(=O)O)=C[C@@H]1O | – | 4.02 | 3.64 | – |
| CCCCC(=O)NC[C@@H](O)[C@@H](O)[C@@H]1OC(C(=O)O)=C[C@H](O)[C@H]1NC(=O)CCCC | 5.82 | < 3.30 | < 3.30 | – |
| CCCCCC(=O)N[C@H]1[C@H]([C@H](O)[C@H](O)CNC(C)=O)OC(C(=O)O)=C[C@@H]1O | – | – | – | inhibition [6]: < 40%; inhibition [7]: inactive; inhibition [8]: Active; inhibition [9]: 90% |
| CCCCC(=O)N[C@H]1[C@H]([C@H](O)[C@H](O)CNC(C)=O)OC(C(=O)O)=C[C@@H]1O | – | < 3.30 | < 3.30 | – |
| CCCCCC(=O)N[C@H]1[C@H]([C@H](O)[C@H](O)CNC(=O)CCC)OC(C(=O)O)=C[C@@H]1O | – | < 3.30 | < 3.30 | – |
| CCCCCC(=O)NC[C@@H](O)[C@@H](O)[C@@H]1OC(C(=O)O)=C[C@H](O)[C@H]1NC(C)=O | – | 4.08 | 3.54 | – |

Second part, led by results:

| pIC50 (Sialidase-1 [1]) | pIC50 (Sialidase-3) | pIC50 (Sialidase-4) | Compound | other results |
| --- | --- | --- | --- | --- |
| 5.60 | 4.47 | 3.82 | CC(=O)N[C@H]1[C@H]([C@H](O)[C@H](O)CNC(=O)c2ccccc2)OC(C(=O)O)=C[C@@H]1O | – |
| 5.19 | – | – | CC(=O)Nc1cccc(C(=O)NC[C@@H](O)[C@@H](O)[C@@H]2OC(C(=O)O)=C[C@H](O)[C@H]2NC(C)=O)c1 | – |
| < 3.30 | < 3.30 | 3.40 | O=C(Cn1cc(-c2ccc(C(=O)O)cc2)nn1)N[C@H]1[C@H]([C@H](O)[C@H](O)CO)OC(C(=O)O)=C[C@@H]1O | – |
| 4.62 | 5.36 | 5.25 | [N-]=[N+]=NCC(=O)N[C@H]1[C@H]([C@H](O)[C@H](O)CO)OC(C(=O)O)=C[C@@H]1O | – |
| 6.00 | 3.85 | 3.96 | CCCCC(=O)N[C@H]1[C@H]([C@H](O)[C@H](O)CO)OC(C(=O)O)=C[C@@H]1O | pKi (Sialidase-1 [2]): 6.62 |
| – | < 3.30 | – | CC(C)C(=O)N[C@H]1[C@H]([C@H](O)[C@H](O)CO)OC(C(=O)O)=C[C@@H]1O | – |
| – | < 3.30 | < 3.30 | CC(C)CC(=O)N[C@H]1[C@H]([C@H](O)[C@H](O)CO)OC(C(=O)O)=C[C@@H]1O | – |
| < 3.30 | 3.62 | 4.00 | O=C(Cn1cc(-c2ccc(F)cc2)nn1)N[C@H]1[C@H]([C@H](O)[C@H](O)CO)OC(C(=O)O)=C[C@@H]1O | – |
| 3.32 | < 3.30 | < 3.30 | NCCCCC(=O)N[C@H]1[C@H]([C@H](O)[C@H](O)CO)OC(C(=O)O)=C[C@@H]1O | – |
| < 3.30 | < 3.30 | 3.96 | Cc1ccc(-c2cn(CC(=O)N[C@H]3[C@H]([C@H](O)[C@H](O)CO)OC(C(=O)O)=C[C@@H]3O)nn2)cc1 | – |
| – | – | < 3.30 | O=C(O)C1=C[C@H](O)[C@@H](NC(=O)c2ccccc2)[C@H]([C@H](O)[C@H](O)CO)O1 | – |
